Experimental data: article PMC6396672 (OncoTargets and therapy, 2019)
Read-outs that look alike come from different tables or passages of the source. Values belong to the compound of their own block, whether it stands above or below them.

Legend:
[1] = Clearance of sorafenib in cultured cells by LC-MS/MS; format: in vitro ADME; settings: human, HepG2 cells (cultured HCC cells), Half-life of sorafenib (t1/2)
How it was run: (§1)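 Cultured human HCC cells (with or without the co-treatment or siRNA named in the line) were exposed to sorafenib at 1 μmol/L for 12 hours, then harvested at set time points. Samples were extracted with acetonitrile, and the remaining sorafenib was quantified by LC-MS/MS. Half-life (t1/2) was calculated from the decline over time.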

HepG2 cells = test: MTT assay, cell survival; format: cell-based; settings: for IC50: Homo sapiens
How it was run: (§2)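 Compounds were dissolved in DMSO and diluted in DMEM. Cells were treated at 0.01, 0.03, 0.1, 0.3, 1, 3 and 10 μmol/L, and viability was read by MTT. Inhibition rates were calculated, and IC25, IC50 and ICmax were derived by curve fitting.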

[2] = tested on: subcutaneous MHCC97-H tumors; test: Clearance of sorafenib in subcutaneous tumor by LC-MS/MS; format: in vivo, nude mice; settings: PXR siRNA +siRNA
How it was run: (§3)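 Nude mice (T-cell deficient, 4–6 weeks) carried subcutaneous tumours grown from injected HCC cells; siRNA sequences were described in earlier work. Sorafenib solution was injected into the tumours, and tissue was harvested at set time points. Samples were extracted with acetonitrile, and residual sorafenib was quantified by LC-MS/MS. t1/2 was obtained by curve fitting.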

LM-3 cells = test: MTT assay, cell survival; format: cell-based
How it was run: as §2

[3] = Clearance of sorafenib in cultured cells by LC-MS/MS; format: in vitro ADME; settings: human, MHCC97-L cells (cultured HCC cells), Half-life of sorafenib (t1/2)
How it was run: as §1

[4] = as above; format: in vitro ADME; settings: human, LM-3 cells (cultured HCC cells), Half-life of sorafenib (t1/2), LM-3 cultured cells
How it was run: as §1

MHCC97-H cells = test: MTT assay, cell survival; format: cell-based; settings: for IC50: Homo sapiens, MHCC97H
How it was run: as §2

subcutaneous LM-3 tumors = test: Clearance of sorafenib in subcutaneous tumor by LC-MS/MS; format: in vivo, nude mice; settings: LM-3 subcutaneous tumor, ETS-1 siRNA
How it was run: as §3

[5] = Clearance of sorafenib in cultured cells by LC-MS/MS; format: in vitro ADME; settings: human, MHCC97-H cells (cultured HCC cells), Half-life of sorafenib (t1/2)
How it was run: as §1

MHCC97-L cells = test: MTT assay, cell survival; format: cell-based; settings: for IC50: MHCC97L
How it was run: as §2

[6] = tested on: MDR-related genes in MHCC97-H cells; test: qPCR of MDR-related genes; format: cell-based; settings: ARQ-197 at IC25 concentration
How it was run: (§4)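 Total RNA from treated HCC cells was extracted and reverse transcribed. Target mRNAs were measured by real-time qPCR with gene-specific primers and normalised to β-actin mRNA. EMT targets were E-cadherin, N-cadherin and vimentin; MDR targets were CYP3A4, MDR-1 and UGT1A9.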

ETS-1 = test: Gene reporter luciferase assay EBS-Luc; format: cell-based; settings: MHCC97-H cells, dose-dependent
PXR = settings: MHCC97-H cells, dose-dependent
MHCC97-H tumors = test: In vivo antitumor effect, subcutaneous tumor model; settings: nude mice
How it was run: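 Nude (T-cell-deficient) mice, aged 4–6 weeks, were injected subcutaneously with 1×10^6 MHCC97-H cells per animal. Treatment started 3–4 days after injection: sorafenib 2 mg/kg given orally every 2 days, ten doses over 21 days. Mice were then harvested and tumour volumes or weights measured. Inhibition rates were calculated from tumour volume or weight.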

[7] = tested on: EMT-related genes in MHCC97-H cells; test: qPCR of EMT-related genes; format: cell-based; settings: ARQ-197 at IC25 concentration
How it was run: as §4

L-02 cells = test: MTT assay, cell survival; format: cell-based
How it was run: as §2

half-life at 1 μmol/L ([1]; ARQ-197): 12.5 ± 0.62 h | half-life at 1 μmol/L ([1]; solvent control): 9.62 ± 0.82 h | Half-life of sorafenib (t1/2) [2]: 40.13 ± 0.83 h | half-life at 1 μmol/L ([3]; ARQ-197): 12.6 ± 0.18 h | half-life at 1 μmol/L ([3]; solvent control): 10.2 ± 0.51 h | half-life at 1 μmol/L ([4]; ARQ-197): 14.4 ± 0.67 h | half-life at 1 μmol/L ([4]; ETS-1 siRNA): 15.6 ± 0.46 h | half-life at 1 μmol/L ([4]; ETS-1 siRNA +ARQ-197): 15.2 ± 0.18 h | half-life at 1 μmol/L ([4]; PXR siRNA): 18 ± 0.25 h | half-life at 1 μmol/L ([4]; PXR siRNA +siRNA): 18.4 ± 0.67 h | half-life at 1 μmol/L ([4]; solvent control): 9.93 ± 0.57 h | Half-life of sorafenib (t1/2) (subcutaneous LM-3 tumors): 39.45 ± 0.74 h | half-life at 1 μmol/L ([5]; ARQ-197): 13.6 ± 0.65 h | half-life at 1 μmol/L ([5]; ETS-1 siRNA): 13.8 ± 0.84 h | half-life at 1 μmol/L ([5]; ETS-1 siRNA +ARQ-197): 13.5 ± 0.23 h | half-life at 1 μmol/L ([5]; PXR siRNA): 17.7 ± 0.91 h | half-life at 1 μmol/L ([5]; PXR siRNA +siRNA): 17.6 ± 0.88 h | half-life at 1 μmol/L ([5]; solvent control): 9.08 ± 0.43 h
Compound: CNC(=O)c1cc(Oc2ccc(NC(=O)Nc3ccc(Cl)c(C(F)(F)F)c3)cc2)ccn1 [sorafenib]
IC50 (HepG2 cells; HepG2, read-out: IC50 values of sorafenib, HepG2, solvent control): 1680 ± 420 nM | IC50 (LM-3 cells; LM3, read-out: IC50 values of sorafenib, LM-3, solvent control): 1290 ± 250 nM | IC50 (MHCC97-H cells; read-out: IC50 values of sorafenib, MHCC97-H, solvent control): 1390 ± 460 nM | IC50 (MHCC97-L cells; read-out: IC50 values of sorafenib, MHCC97-L, ARQ-197): 970 ± 390 nM | IC50 (MHCC97-L cells; read-out: IC50 values of sorafenib, MHCC97-L, solvent control): 2730 ± 400 nM

expression of Cyp3a4 (mRNA) [6]: decreased | luciferase activity of EBS-Luc reporter (ETS-1): inhibited | luciferase activity of DR3-Luc reporter (PXR): inhibited
Compound: O=C1NC(=O)[C@@H](c2cn3c4c(cccc24)CCC3)[C@@H]1c1c[nH]c2ccccc12 [ARQ-197]
expression of Mdr-1 (mRNA) [6]: decreased | expression of Ugt1a9 (mRNA) [6]: decreased | IC25 values (HepG2 cells; HepG2, MTT): 230 ± 70 nM | ICmax values (maximum action concentration) (HepG2 cells; HepG2, MTT): 9.55 ± 0.57 µmol/L | IC50 (HepG2 cells; HepG2, read-out: IC50 values, HepG2, MTT): 1990 ± 470 nM | IC50 (LM-3 cells; LM3, read-out: IC50 values, LM-3, MTT): 670 ± 160 nM | IC25 values (LM-3 cells; LM-3, MTT): 80 ± 20 nM | ICmax values (maximum action concentration) (LM-3 cells; LM-3, MTT): 4.62 ± 0.80 µmol/L | IC50 (MHCC97-H cells; read-out: IC50 values, MHCC97-H, MTT): 760 ± 220 nM | IC25 values (MHCC97-H cells; MHCC97-H, MTT): 90 ± 10 nM | ICmax values (maximum action concentration) (MHCC97-H cells; MHCC97-H, MTT): 3.56 ± 0.65 µmol/L | effect of ARQ-197 on the antitumor effect of sorafenib in vivo (MHCC97-H tumors; 3 mg/kg ARQ-197 + 2 mg/kg sorafenib compared to sorafenib alone, MHCC97-H tumors): significantly enhanced the antitumor effect of sorafenib | subcutaneous growth of MHCC97-H tumors (MHCC97-H tumors; 3 mg/kg ARQ-197, oral, compared to vehicle controls): inhibited the subcutaneous growth of MHCC97-H tumors | expression of E-cadherin (mRNA) [7]: enhanced | expression of N-cadherin (mRNA) [7]: decreased | expression of vimentin (mRNA) [7]: decreased | IC50 (L-02 cells; Homo sapiens, L02, read-out: IC50 values): 7590 ± 780 nM | IC25 values (L-02 cells; L-02, MTT): 3440 ± 240 nM | IC25 values (MHCC97-L cells; MHCC97-L, MTT): 1290 ± 520 nM | IC50 (MHCC97-L cells; read-out: IC50 values, MHCC97-L, MTT): 4630 ± 930 nM
